Data: ChEMBL document CHEMBL1123390, “3-Hydroxy-3-methylglutaryl-coenzyme A reductase inhibitors. 3. 7-(3,5-Disubstituted [1,1'-biphenyl]-2-yl)-3,5-dihydroxy-6-heptenoic acids and their lactone derivatives” (J Med Chem, 1986)

Key:
[1] = target: T1, 3-hydroxy-3-methylglutaryl-coenzyme A reductase (Rattus norvegicus) (UniProt P51639); assay: Inhibitory potency against purified rat liver HMG-CoA reductase relative to compactin
T1 sequence (whole entry): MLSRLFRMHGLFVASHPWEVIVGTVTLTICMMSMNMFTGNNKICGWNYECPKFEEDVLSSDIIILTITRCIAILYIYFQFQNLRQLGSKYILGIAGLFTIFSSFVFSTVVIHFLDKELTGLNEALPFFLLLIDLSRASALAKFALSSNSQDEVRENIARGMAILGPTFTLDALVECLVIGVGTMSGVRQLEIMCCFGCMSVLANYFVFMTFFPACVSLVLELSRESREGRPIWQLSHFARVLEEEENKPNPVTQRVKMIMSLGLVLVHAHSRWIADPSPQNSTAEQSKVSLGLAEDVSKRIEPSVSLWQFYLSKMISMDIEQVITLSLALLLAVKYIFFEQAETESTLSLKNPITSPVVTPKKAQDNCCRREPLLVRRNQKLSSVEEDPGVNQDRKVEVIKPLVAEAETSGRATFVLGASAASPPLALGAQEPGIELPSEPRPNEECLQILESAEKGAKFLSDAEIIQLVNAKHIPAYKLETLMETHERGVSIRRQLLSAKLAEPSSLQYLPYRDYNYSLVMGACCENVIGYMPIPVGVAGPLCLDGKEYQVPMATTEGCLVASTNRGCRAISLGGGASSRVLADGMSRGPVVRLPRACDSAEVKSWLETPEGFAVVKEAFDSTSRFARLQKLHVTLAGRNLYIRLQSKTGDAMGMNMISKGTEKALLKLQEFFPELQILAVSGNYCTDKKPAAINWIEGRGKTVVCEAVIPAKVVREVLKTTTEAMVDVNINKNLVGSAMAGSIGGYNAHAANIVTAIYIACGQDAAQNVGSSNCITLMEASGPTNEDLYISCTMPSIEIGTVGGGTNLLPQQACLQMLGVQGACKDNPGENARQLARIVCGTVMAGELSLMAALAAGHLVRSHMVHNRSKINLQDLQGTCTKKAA

[2] = target: T2, 3-hydroxy-3-methylglutaryl-coenzyme A reductase (Rattus norvegicus, UniProt P51639); assay: Inhibition of solubilized partially purified rat liver HMG-CoA reductase
T2 sequence (P51639 whole entry): T1 sequence (whole entry)
Procedure, shortened: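 Enzyme inhibition was tested at four or five test-compound concentrations, and percentage inhibition was plotted against concentration. IC50 came from a straight line fitted to these points by least squares. The full protocol is given in part 1 of the series.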

Relative potency [1]	IC50 [2]	SMILES
30	44 nM	CCc1cccc(-c2cc(Cl)cc(Cl)c2/C=C/[C@@H]2C[C@@H](O)CC(=O)O2)c1
11	190 nM	Cc1ccc(-c2cc(Cl)cc(Cl)c2/C=C/[C@@H]2C[C@@H](O)CC(=O)O2)cc1
115	13 nM	Cc1cc(C)cc(-c2cc(Cl)cc(Cl)c2/C=C/[C@@H]2C[C@@H](O)CC(=O)O2)c1
40	30 nM	Cc1cc(-c2cccc(Cl)c2/C=C/[C@@H]2C[C@@H](O)CC(=O)O2)ccc1F
–	260 nM	O=C1C[C@H](O)C[C@@H](/C=C/c2c(Cl)cc(Cl)cc2-c2ccc(F)cc2)O1 (stereo in doubt; 100(i)i) [listing 1 of 2 here]
0.06	–	O=C1C[C@H](O)C[C@@H](/C=C/c2ccc(Cl)cc2Cl)O1
0.18	–	Cc1cc(C)c(/C=C/[C@@H]2C[C@@H](O)CC(=O)O2)c(-c2ccc(F)c(C)c2)c1 (stereo in doubt; 110(-)) [listing 1 of 2 here]
94	16 nM	Cc1cccc(-c2cc(Cl)cc(Cl)c2/C=C/[C@@H]2C[C@@H](O)CC(=O)O2)c1
26.5	49 nM	Cc1cc(C)c(/C=C/[C@@H]2C[C@@H](O)CC(=O)O2)c(-c2ccc(F)c(CO)c2)c1
92	13 nM	Cc1cc(Cl)c(/C=C/[C@@H]2C[C@@H](O)CC(=O)O2)c(-c2ccc(F)c(C)c2)c1
123	13 nM	Cc1ccc(C)c(-c2ccc(Cl)c(Cl)c2)c1/C=C/[C@@H]1C[C@@H](O)CC(=O)O1
2.6	470 nM	COc1ccc(-c2cc(Cl)cc(Cl)c2/C=C/[C@@H]2C[C@@H](O)CC(=O)O2)cc1
3.5	860 nM	O=C1C[C@H](O)C[C@@H](/C=C/c2c(F)cc(F)cc2-c2ccc(F)cc2)O1
280	–	O=C1C[C@H](O)C[C@@H](/C=C/c2c(Cl)cc(Cl)cc2-c2ccc(F)cc2)O1 (stereo in doubt; 100(+)h) [listing 1 of 2 here]
100	29 nM	Cc1cc(-c2cc(Cl)cc(Cl)c2/C=C/[C@@H]2C[C@@H](O)CC(=O)O2)ccc1F
2.4	630 nM	Cc1cc(C)c(/C=C/[C@@H]2C[C@@H](O)CC(=O)O2)c(/C=C/c2ccc(Cl)cc2)c1
78	37 nM	O=C1C[C@H](O)C[C@@H](/C=C/c2c(Cl)cc(Cl)cc2-c2cc(Cl)cc(Cl)c2)O1
4.3	530 nM	O=C1C[C@H](O)CC(CCc2c(Cl)cc(Cl)cc2Cc2ccccc2)O1 (some centres undefined)
80	15 nM	Cc1cc(C)cc(-c2cc(C)cc(C)c2/C=C/[C@@H]2C[C@@H](O)CC(=O)O2)c1
171	–	Cc1cc(C)c(/C=C/[C@@H]2C[C@@H](O)CC(=O)O2)c(-c2ccc(F)c(C)c2)c1 (stereo in doubt; 110) [listing 1 of 2 here]
0.63	–	O=C1C[C@H](O)C[C@@H](/C=C/c2ccccc2-c2ccccc2)O1
100	–	O=C1C[C@H](O)C[C@@H](/C=C/c2c(Cl)cc(Cl)cc2-c2ccc(F)cc2)O1 (stereo in doubt; 100) [listing 1 of 2 here]

Relative potency [1]	IC50 [2]	SMILES
150	10 nM	Cc1cc(C)c(/C=C/[C@@H]2C[C@@H](O)CC(=O)O2)c(-c2cc(C)c(F)c(C)c2)c1
–	24 nM	O=C1C[C@H](O)C[C@@H](/C=C/c2c(Cl)cc(Cl)cc2-c2ccc(F)cc2)O1 (stereo in doubt; 100) [listing 2 of 2 here]
5	–	O=C1C[C@H](O)C[C@@H](/C=C/c2c(Cl)cc(Cl)cc2-c2ccc(F)cc2)O1 (stereo in doubt; 100(i)i) [listing 2 of 2 here]
–	5 nM	O=C1C[C@H](O)C[C@@H](/C=C/c2c(Cl)cc(Cl)cc2-c2ccc(F)cc2)O1 (stereo in doubt; 100(+)h) [listing 2 of 2 here]
–	7 nM	Cc1cc(C)c(/C=C/[C@@H]2C[C@@H](O)CC(=O)O2)c(-c2ccc(F)c(C)c2)c1 (stereo in doubt; 110) [listing 2 of 2 here]
18	100 nM	O=C1C[C@H](O)CC(CCc2c(Cl)cc(Cl)cc2-c2ccccc2)O1 (some centres undefined)
–	7.6 nM	Cc1cc(C)c(/C=C/[C@@H]2C[C@@H](O)CC(=O)O2)c(-c2ccc(F)c(C)c2)c1 (stereo in doubt; 110 (+)) [listing 1 of 2 here]
175	8 nM	Cc1cc(C)c(/C=C/[C@@H]2C[C@@H](O)CC(=O)O2)c(-c2ccc(Cl)c(Cl)c2)c1
45	22 nM	Cc1cc(C)c(CCC2C[C@@H](O)CC(=O)O2)c(-c2ccc(F)c(C)c2)c1 (some centres undefined)
38.6	70 nM	O=C1C[C@H](O)C[C@@H](/C=C/c2c(Cl)cc(Cl)cc2-c2cccc(F)c2)O1
96	13 nM	Cc1cc(C)c(/C=C/[C@@H]2C[C@@H](O)CC(=O)O2)c(-c2ccc(F)cc2)c1
26	80 nM	O=C1C[C@H](O)C[C@@H](/C=C/c2c(Cl)cc(Cl)cc2-c2ccccc2)O1
0.44	44000 nM	O=C1C[C@H](O)CC(CCc2ccccc2-c2ccccc2)O1 (some centres undefined)
233	6 nM	Cc1cc(-c2cc(Cl)cc(C)c2/C=C/[C@@H]2C[C@@H](O)CC(=O)O2)ccc1F
289	–	Cc1cc(C)c(/C=C/[C@@H]2C[C@@H](O)CC(=O)O2)c(-c2ccc(F)c(C)c2)c1 (stereo in doubt; 110 (+)) [listing 2 of 2 here]
58	36 nM	O=C1C[C@H](O)C[C@@H](/C=C/c2c(Cl)cc(Cl)cc2-c2ccc(Cl)cc2)O1
26	50 nM	COc1cccc(-c2cc(Cl)cc(Cl)c2/C=C/[C@@H]2C[C@@H](O)CC(=O)O2)c1
116	25 nM	O=C1C[C@H](O)C[C@@H](/C=C/c2c(Cl)cc(Cl)cc2-c2ccc(Cl)c(Cl)c2)O1
–	7300 nM	Cc1cc(C)c(/C=C/[C@@H]2C[C@@H](O)CC(=O)O2)c(-c2ccc(F)c(C)c2)c1 (stereo in doubt; 110(-)) [listing 2 of 2 here]
2.8	430 nM	O=C1C[C@H](O)C[C@@H](/C=C/c2c(Cl)cc(Cl)cc2CCc2ccccc2)O1
33	36 nM	Cc1cc(F)ccc1-c1cc(Cl)cc(Cl)c1/C=C/[C@@H]1C[C@@H](O)CC(=O)O1
3.2	370 nM	Cc1ccccc1-c1cc(Cl)cc(Cl)c1/C=C/[C@@H]1C[C@@H](O)CC(=O)O1
